From PMC6331054 (Bioorganic & medicinal chemistry, 2018) come the findings set out here.

For series [1], the target named is T1, recombinant human mitochondrial ALDH2 (hALDH2) (Homo sapiens, UniProt P05091).
T1 sequence (P05091 18-517): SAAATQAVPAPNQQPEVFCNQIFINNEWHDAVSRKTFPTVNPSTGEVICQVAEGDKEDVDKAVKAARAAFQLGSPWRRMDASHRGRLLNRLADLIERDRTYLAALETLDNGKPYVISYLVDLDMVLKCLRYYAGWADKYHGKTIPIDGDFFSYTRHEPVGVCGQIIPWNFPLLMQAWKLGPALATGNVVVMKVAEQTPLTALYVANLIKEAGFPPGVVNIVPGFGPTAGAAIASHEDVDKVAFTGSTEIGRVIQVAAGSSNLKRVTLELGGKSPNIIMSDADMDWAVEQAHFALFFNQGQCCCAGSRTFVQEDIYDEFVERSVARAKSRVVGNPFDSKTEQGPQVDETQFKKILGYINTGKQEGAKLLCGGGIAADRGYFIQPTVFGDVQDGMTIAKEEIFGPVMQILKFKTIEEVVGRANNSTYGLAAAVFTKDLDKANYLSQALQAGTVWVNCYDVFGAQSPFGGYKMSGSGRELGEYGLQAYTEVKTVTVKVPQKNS
In kind it is biochemical. Particulars: read-out: KI (Morrison); Morrison equation; ALDH2 4.43 μM. The method, boiled down: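 Cobalt-purified recombinant hALDH2 (4.5 μM in Hepes pH 8.5/KCl/EDTA dialysis buffer plus 1 mM TCEP) in 20 mM Hepes pH 8.3, 150 mM KCl, 1 mM EDTA, 2 mM DTT, 5 mM propionaldehyde, 25°C. Pre-incubation 20 min–1 hr with test compound (1–100 μM final) or DMSO; NAD+ (5 mM final) started reaction; NADH at 340 nm for 5 min. KI by Morrison equation; triplicates, 3–5 experiments.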

Series [2] deals with T2, recombinant chicken RALDH2 (Gallus gallus, UniProt O93344).
T2 sequence (O93344 1-518): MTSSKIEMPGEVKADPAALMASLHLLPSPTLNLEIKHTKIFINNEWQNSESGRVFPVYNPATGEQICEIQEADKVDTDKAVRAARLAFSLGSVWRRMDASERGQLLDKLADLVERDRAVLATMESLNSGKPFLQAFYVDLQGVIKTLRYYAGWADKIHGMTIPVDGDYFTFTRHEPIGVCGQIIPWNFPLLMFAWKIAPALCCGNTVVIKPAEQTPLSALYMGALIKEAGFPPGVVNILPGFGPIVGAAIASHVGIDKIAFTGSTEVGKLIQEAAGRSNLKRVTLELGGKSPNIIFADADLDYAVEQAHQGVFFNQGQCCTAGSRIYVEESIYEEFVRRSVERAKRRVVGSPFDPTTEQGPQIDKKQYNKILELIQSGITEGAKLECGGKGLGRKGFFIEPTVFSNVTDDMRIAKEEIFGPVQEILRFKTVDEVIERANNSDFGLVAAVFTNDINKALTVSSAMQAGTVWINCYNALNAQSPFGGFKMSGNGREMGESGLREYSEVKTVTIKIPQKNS
Put plainly: Fluorescence-based NADH assay of RALDH activity with retinaldehyde as substrate. In kind it is biochemical.

For series [3], the target named is T3, RALDH2 activity in chick choroid cytosol fractions (Gallus gallus, UniProt O93344).
T3 sequence (O93344 1-518): T2 sequence (O93344 1-518)
In kind it is biochemical. The procedure, abridged: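 Choroidal cytosol from control and 4-day recovering chick eyes was pre-incubated 20 min at 37°C with test compound (0–6 μM) or DMSO. Reaction was started with NAD+ (4 mM) and all-trans-retinaldehyde (25 μM), run 30 min at 37°C under dim red light, stopped with ice and methanol. ATRA was quantified by HPLC.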

A short description of series [4]: Stability of DAR on storage and under assay conditions. In kind it is physicochemical.
Series [5] addresses T4, RALDH2 activity (ATRA synthesis) in living intact chick choroids (Gallus gallus, UniProt O93344).
T4 sequence (O93344 1-518): T2 sequence (O93344 1-518)
Put plainly: RALDH2 activity after incubation of living, intact choroids in organ culture. In kind it is cell-based. As to conditions: organ culture 24 hrs. The procedure, abridged: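 Choroids from 4-day recovering or contralateral control eyes of male White Leghorn chicks (8 mm posterior punch) were cultured one per well in N2 medium with test compound (methods: 0.01–5 μM; legend: 0.01–10 μM) or DMSO for 24 hrs at 37°C, 5% CO2. Cytosol (100,000g, 1 hr) was incubated with NAD+ and 25 μM all-trans-retinaldehyde for 30 min at 37°C, with methanol stop and HPLC quantification of ATRA.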

Molecules are shown by their SMILES.

Usually Ki stands for a measure of affinity in units of concentration, obtained from inhibition or displacement. As usually defined, the IC50 is the midpoint of a concentration-inhibition curve. Read a low IC50 as greater potency in that assay.

Consider `CC1=C(/C=C/C(C)=C/C=C/C(C)=C/C(=O)C(Cl)Cl)C(C)(C)CCC1` [DAR, (3E,5E,7E,9E)-1,1-dichloro-4,8-dimethyl-10-(2,6,6-trimethylcyclohex-1-en-1-yl)deca-3,5,7,9-tetraen-2-one], for which, in series [1], the Ki is over 100000 nM. For the same molecule, in series [2] (250 nM DAR + 250 μM RAL), the “Protection of RALDH2 activity by all-trans-retinaldehyde in the pre-incubation” value is on record as “No protection”. Also, in series [2] (DAR 150 nM, RALDH2 46 – 91 nM), the “RALDH2 activity at enzyme concentrations below the DAR concentration” value is listed as “completely inhibited”. Moreover, the IC50 in series [3] stood at 20.7 nM. Moreover, in series [3] (0.10 – 6 μM DAR, 20 min pre-incubation at 37°C, control eyes, vs vehicle), the “inhibition of RALDH2 activity in control choroid lysates” value is 92 – 99%. Besides, the light stability entry in series [4] (ambient light) is “prone to photoisomerization”. Further, the “stability under assay conditions” value in series [4] (dark, 25°C and 37°C) was “at least three days”. For the same molecule, the storage stability entry in series [4] (stored in the dark and at −80°) is “at least three months”. Moreover, the “effect on ATRA synthesis in living, intact choroids from control eyes” value in series [5] is on record as “no significant effect”.
Take `O=C(NCCCCCCCCNC(=O)C(Cl)Cl)C(Cl)Cl` [WIN 18446, reference compound]: the “effect on ATRA synthesis in living, intact choroids from control eyes” value in series [5] is given as “no significant effect”.
